Reference: ChEMBL document CHEMBL1124101, “Asymmetrical bisintercalators as potential antitumor agents” (1988)

Tests used:
L1210 [1] = experiment: Dose required to inhibit the cloning efficiency to a factor of 37%,measured in vitro on L1210 cells after 24-h exposure
L1210 [2] = experiment: Dose that inhibits 50% of the L1210 cell growth after 24 hr exposure to the compound.; format: functional; settings: Mus musculus, L1210, 24 h; read-out: ED50 (the source's name)
Mus musculus = species on record: Mus musculus; experiment: Treated mean survival time per control mean survival time.; format: functional
Escherichia coli = experiment: Cytotoxicity on Escherichia coli polA strain mutant expressed as dose required to inhibit 37% of cell growth; format: functional
Nucleic Acid = experiment: Binding affinity for DNA; format: nucleic-acid assay
Procedure, shortened: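 Fluorometric competition with ethidium dimer (6.4 × 10^-7 M) pre-equilibrated 24 h with calf thymus DNA (1.6 × 10^-6 M base pairs). Drug was added at varying concentrations. Fluorescence was excited at 540 nm and read at 610 nm. Bound ethidium dimer per base pair was derived, and computed displacement curves were fitted to the experimental ones to give apparent affinity constants (M^-1).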

L1210 [3] = experiment: Maximal tolerated dose for anti-tumor activity in vivo on L1210-infected mice; format: functional, Mus musculus
L1210 [4] = experiment: Optimal dose for anti-tumor activity in vivo on L1210-infected mice; format: functional, Mus musculus

Row | SMILES | EC37 (L1210 [1]) [µM] | EC50 (L1210 [2]) [nM] | T/C (Mus musculus) [%] | EC37 (Escherichia coli) [µM] | K app x10e-7 (Nucleic Acid) [M⁻¹] | MTD (L1210 [3]) [mg/kg] | OD (L1210 [4]) [mg/kg]
1 | COc1ccc2c(c1)c1c3c[n+](CCN4CCC(CC5CCN(CC[n+]6ccc7ccc8c(c7c6)c6cc(OC)ccc6n8C)CC5)CC4)ccc3ccc1n2C.CS(=O)(=O)[O-].CS(=O)(=O)[O-] | 0.013 | 700 | 190 | 0.014 | 20 | 10 | 3
2 | COc1ccc2c(c1)c1c3c[n+](CCCN4CCC(C5CCN(CC[n+]6ccc7ccc8c(c7c6)c6cc(OC)ccc6n8C)CC5)CC4)ccc3ccc1n2C.CS(=O)(=O)[O-].CS(=O)(=O)[O-] | 0.112 | > 900 | 128 | 0.025 | 1 | 10 | 10
3 | COc1ccc2nc3cc(Cl)ccc3c(NCCN3CCC(C4CCN(CC[n+]5ccc6ccc7c(c6c5)c5cc(OC)ccc5n7C)CC4)CC3)c2c1.CS(=O)(=O)[O-] | >0.9 | 240 | – | 0.029 | 10 | 15 | 15
4 | COc1ccc2[nH]c3ccc4cc[n+](CCN5CCC(C6CCN(CC[n+]7ccc8ccc9[nH]c%10ccc(OC)cc%10c9c8c7)CC6)CC5)cc4c3c2c1.CS(=O)(=O)[O-].CS(=O)(=O)[O-] | 0.024 | 190 | 182 | 0.013 | 1 | 10 | 10
5 | COc1ccc2nc3cc(Cl)ccc3c(NCCN3CCC(C4CCN(CC[n+]5ccc6ccc7[nH]c8ccc(OC)cc8c7c6c5)CC4)CC3)c2c1.[Cl-] | 17 | 2700 | – | 0.057 | 5 | 15 | 15
6 | COc1ccc2c(c1)c1c3c[n+](CCN4CCC(CCC5CCN(CC[n+]6ccc7ccc8c(c7c6)c6cc(OC)ccc6n8C)CC5)CC4)ccc3ccc1n2C.CS(=O)(=O)[O-].CS(=O)(=O)[O-] | 0.77 | 900 | 170 | 0.225 | 3 | 10 | 5
7 | COc1ccc2c(c1)c1c3c[n+](CCN4CCC(C5CCN(CC[n+]6ccc7ccc8c(c7c6)c6cc(OC)ccc6n8C)CC5)CC4)ccc3ccc1n2C.CS(=O)(=O)[O-].CS(=O)(=O)[O-] | 0.006 | 360 | 178 | 0.013 | 2 | 10 | 2.5
8 | COc1ccc2c(c1)c1c3c[n+](CCN4CCC(CCCC5CCN(CC[n+]6ccc7ccc8c(c7c6)c6cc(OC)ccc6n8C)CC5)CC4)ccc3ccc1n2C.CS(=O)(=O)[O-].CS(=O)(=O)[O-] | 0.15 | 260 | – | 0.009 | 20 | 10 | 10
9 | COc1ccc2[nH]c3ccc4cc[n+](CCN5CCC(CC6CCN(CC[n+]7ccc8ccc9[nH]c%10ccc(OC)cc%10c9c8c7)CC6)CC5)cc4c3c2c1.CS(=O)(=O)[O-].CS(=O)(=O)[O-] | 0.063 | 1080 | 175 | 0.021 | 10 | 30 | 7
10 | COc1ccc2[nH]c3ccc4cc[n+](CCN5CCC(CCC6CCN(CC[n+]7ccc8ccc9[nH]c%10ccc(OC)cc%10c9c8c7)CC6)CC5)cc4c3c2c1.CS(=O)(=O)[O-].CS(=O)(=O)[O-] | 0.22 | 1340 | 143 | 0.015 | 7 | 20 | 5
11 | COc1ccc2[nH]c3ccc4cc[n+](CCCN5CCC(C6CCN(CC[n+]7ccc8ccc9[nH]c%10ccc(OC)cc%10c9c8c7)CC6)CC5)cc4c3c2c1.CS(=O)(=O)[O-].CS(=O)(=O)[O-] | 0.09 | 720 | 137 | 0.016 | 5 | 20 | 10
12 | COc1ccc2[nH]c3ccc4cc[n+](CCN5CCC(CCCC6CCN(CC[n+]7ccc8ccc9[nH]c%10ccc(OC)cc%10c9c8c7)CC6)CC5)cc4c3c2c1.CS(=O)(=O)[O-].CS(=O)(=O)[O-] | 0.14 | 340 | – | 0.087 | 5 | 10 | 5
